In ChEMBL document CHEMBL4130623, “Discovery of Highly Potent Pinanamine-Based Inhibitors against Amantadine- and Oseltamivir-Resistant Influenza A Viruses” (J Med Chem, 2018):
Active and inactive are the calls of the source.

Experiments:
[1] = system: Influenza A virus; assay: Antiviral activity against Influenza A virus (A/Guangzhou/GIRD/07/2009 (H1N1)) infected in MDCK cells assessed as reduction in virus-induced cytopathic effect after 48 hrs by microscopic analysis; assay type: functional, organism-based
In short: (§1)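 MDCK monolayers (5×10^4 cells/well, grown 24 h) were rinsed twice, infected with 100 TCID50 virus for 2 h at 37 °C in 5% CO2, and the inoculum was removed. Two-fold serial compound dilutions in DMEM with 1.5 µg/mL trypsin were added and incubated 48 h at 34 °C. CPE percentage was scored by microscope and EC50 fitted by non-linear regression.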

[2] = system: Influenza A virus; assay: Antiviral activity against Influenza A virus (A/WSN/33) by CCK-8 reagent based assay; assay type: functional, organism-based; conditions: A/WSN/1933(H1N1)
[3] = system: Influenza A virus; assay: Antiviral activity against Influenza A virus (A/HK/68) by CCK-8 reagent based assay; assay type: functional, organism-based
[4] = Cytotoxicity against MDCK cells assessed as change in cell morphology after 48 hrs by microscopic analysis; assay type: cell-based, Canis lupus familiaris; conditions: dog
In short: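 MDCK monolayers (5×10^4 cells/well, 24 h) were rinsed twice with PBS and exposed to two-fold serial compound dilutions in DMEM for 48 h. Wells were examined by microscope. The concentration giving minimal change in cell morphology was taken as the minimum cytotoxic concentration (MCC).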

[5] = system: Influenza A virus; assay: Antiviral activity against Influenza A virus (A/WSN/33 (H1N1)) infected in MDCK cells assessed as reduction in virus-induced cytopathic effect after 48 hrs by microscopic analysis; assay type: functional, organism-based; conditions: A/WSN/1933(H1N1); in short: as §1
[6] = system: Influenza A virus; assay: Antiviral activity against Influenza A virus (A/PR/8/34 (H1N1)) infected in MDCK cells assessed as reduction in virus-induced cytopathic effect after 48 hrs by microscopic analysis; assay type: functional, organism-based; conditions: A/Puerto Rico/8/1934(H1N1); in short: as §1
[7] = system: Influenza A virus; assay: Antiviral activity against Influenza A virus (A/HK/68(H3N2)) infected in MDCK cells assessed as reduction in virus-induced cytopathic effect after 48 hrs by microscopic analysis; assay type: functional, organism-based; in short: as §1
[8] = system: H3N2 subtype; assay: Antiviral activity against Influenza A virus (A/Aichi/2/68 (H3N2)) infected in MDCK cells assessed as reduction in virus-induced cytopathic effect after 48 hrs by microscopic analysis; assay type: functional, organism-based; conditions: A/Aichi/2/1968(H3N2); in short: as §1
[9] = system: Influenza A virus; assay: Antiviral activity against Influenza A virus (A/duck/Guangdong/1/1996 (H7N3)) infected in MDCK cells assessed as reduction in virus-induced cytopathic effect after 48 hrs by microscopic analysis; assay type: functional, organism-based; in short: as §1
[10] = system: Influenza A virus; assay: Antiviral activity against Influenza A virus (A/duck/HK/Y280/97 (H9N2)) infected in MDCK cells assessed as reduction in virus-induced cytopathic effect after 48 hrs by microscopic analysis; assay type: functional, organism-based; in short: as §1
[11] = system: Influenza A virus; assay: Antiviral activity against Influenza A virus (A/California/07/2009(H1N1)) infected in human A549 cells assessed as reduction in plaque area after 3 days post infection by crystal violet-staining based assay; assay type: functional, organism-based; conditions: A549, 72 h
In short: (§2)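 A549 monolayers were infected at 0.01 MOI for 1 h at 37 °C, then washed twice with PBS. Cells were overlaid with 1% agar DMEM containing compound, 2 µg/mL trypsin and 0.3% BSA. Two to three days post-infection, monolayers were fixed and stained with 0.1% crystal violet.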

[12] = system: Influenza A virus; assay: Antiviral activity against Influenza A virus (A/Texas/04/2009(H1N1)) infected in human A549 cells assessed as reduction in plaque area after 3 days post infection by crystal violet-staining based assay; assay type: functional, organism-based; conditions: A549, 72 h; in short: as §2
[13] = system: Influenza A virus; assay: Antiviral activity against Influenza A virus (A/PR/8/34 (H1N1)) infected in MDCK cells assessed as inhibition of virus yield dosed at -1 to 2 hrs post infection and measured after 24 hrs; assay type: functional, organism-based; conditions: A/Puerto Rico/8/1934(H1N1)
In short: (§3)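 Confluent MDCK cells were infected with 100 TCID50 virus and adsorbed 1 h at 4 °C (adsorption defined as -1 h), then washed. Compound at 10 µM was present only during the stated interval, then washed out with PBS. Cells were kept in medium with 1.5 µg/mL TPCK-trypsin at 37 °C. After 24 h, plates were freeze-thawed and supernatant yield was titrated by TCID50.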

[14] = biological target: Hemagglutinin (Influenza A virus (A/Puerto Rico/8/1934(H1N1))) (UniProt P03452); assay: Inhibition of Influenza A virus A/PR/8/34 HA1 domain assessed as reduction in virus-induced aggregation of chicken erythrocytes at 0.75 to 1500 uM incubated for 1 hr with virus followed by transfer of compound-virus preparation to chicken erythrocytes solution measured after 40 mins
Chain of Hemagglutinin (Influenza A virus (A/Puerto Rico/8/1934(H1N1))) (P03452 whole entry, the tested form may be a part): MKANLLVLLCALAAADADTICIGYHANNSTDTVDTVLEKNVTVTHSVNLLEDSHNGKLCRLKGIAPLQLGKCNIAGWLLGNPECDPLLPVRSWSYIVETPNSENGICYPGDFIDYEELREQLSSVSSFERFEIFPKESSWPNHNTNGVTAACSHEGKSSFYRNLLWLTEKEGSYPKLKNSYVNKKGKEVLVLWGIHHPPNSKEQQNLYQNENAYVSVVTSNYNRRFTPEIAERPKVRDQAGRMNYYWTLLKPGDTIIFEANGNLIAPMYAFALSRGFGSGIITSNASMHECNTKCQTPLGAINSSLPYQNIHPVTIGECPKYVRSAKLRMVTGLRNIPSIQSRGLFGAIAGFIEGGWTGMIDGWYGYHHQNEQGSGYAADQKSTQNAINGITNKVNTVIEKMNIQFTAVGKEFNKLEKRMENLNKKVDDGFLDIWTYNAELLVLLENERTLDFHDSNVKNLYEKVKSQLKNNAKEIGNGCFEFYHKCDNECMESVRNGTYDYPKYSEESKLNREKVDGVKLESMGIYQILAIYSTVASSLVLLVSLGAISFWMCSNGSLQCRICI
In short: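 Two-fold serial compound dilutions in PBS were mixed with an equal volume of virus and incubated 1 h. The mixture was added to an equal volume of fresh 0.5% chicken red blood cells in Alsever's solution. After 40 min at room temperature, erythrocyte aggregation was read visually.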

[15] = biological target: Hemagglutinin (Influenza A virus (A/Puerto Rico/8/1934(H1N1))) (UniProt P03452); assay: Inhibition of Influenza A virus A/PR/8/34 HA2-mediated hemolysis preincubated with virus for 30 mins followed by chicken red blood cells addition measured after 30 mins by spectrophotometric analysis
In short: (§4)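 Virus (100 µL) was incubated with two-fold serial compound dilutions in PBS for 30 min at 37 °C. An equal volume of chicken red blood cells in citric acid-sodium citrate (pH 5.0) was added and incubated 30 min at 37 °C, then centrifuged at 400 × g. Supernatant absorbance was read at 540 nm, with mock-infected background subtracted. IC50 is the concentration giving 50% hemolysis inhibition. Two independent experiments were run.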

[16] = biological target: Hemagglutinin (Influenza A virus (strain A/Aichi/2/1968 H3N2)) (UniProt P03437); assay: (§5) Inhibition of Influenza A virus A/Aichi/2/68 (H3N2) HA2-mediated hemolysis preincubated with virus for 30 mins followed by chicken red blood cells addition measured after 30 mins by spectrophotometric analysis; conditions: Influenza A virus (A/Aichi/2/1968(H3N2)); in short: as §4
[17] = biological target: Hemagglutinin (Influenza A virus (strain A/Aichi/2/1968 H3N2), UniProt P03437); assay: as §5; parameters: species or system Influenza A virus (A/Aichi/2/1968(H3N2)); in short: as §4
[18] = system: Influenza A virus; assay: Antiviral activity against Influenza A virus (A/PR/8/34 (H1N1)) infected in MDCK cells assessed as inhibition of virus yield dosed at 0 to 2 hrs post infection and measured after 24 hrs; assay type: functional, organism-based; conditions: A/Puerto Rico/8/1934(H1N1); in short: as §3

Question: Which results are given for C[C@@H]1C2CC(C[C@H]1NCc1sccc1C1CC1)C2(C)C (single isomer, unassigned)?
Answer: EC50 [1]: 300 nM; Activity [2]: Active; Activity [3]: Active; MCC at 48 h [4]: 25 µM; EC50 [5]: 1480 nM; EC50 [6]: 2230 nM; EC50 [7]: 5380 nM; EC50 [8]: 4550 nM; EC50 [9]: 4580 nM; EC50 [10]: 6790 nM; EC50 [11]: 340 nM; EC50 [12]: 100 nM; inhibition [13]: Active; inhibition [14]: inactive; inhibition [15]: Dose-dependent effect; inhibition [16]: Dose-dependent effect; IC50 [17]: 1230 nM; inhibition [18]: Active
